Reference: ChEMBL document CHEMBL1122112, “Imidodisulfamides. 1. A novel class of antagonists of slow-reacting substance of anaphylaxis” (1982)

species on record: Cavia porcellus; assay: Percent inhibition of slow reacting substance of anaphylaxis (SRS-A) induced contractions of isolated guinea pig ileum at 10 uM concentration.; format: functional
How it was run: (§1)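 Ileum segments proximal to Peyer's patch from male albino Hartley guinea pigs (400-600 g), in modified Tyrode's at 37.5 °C gassed with 95% O2-5% CO2. Isometric contractions recorded. Partially purified guinea pig SRS-A applied at a level giving 60-80% of maximal contraction until responses are reproducible, then reapplied after incubation with compound. Controls receive vehicle. Inhibition is the mean % change in treated tissue minus the mean % change in controls. FPL-55712 serves as reference.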

For `O=S(=O)(NCc1ccccc1)NS(=O)(=O)NCc1ccccc1`, which inhibition at 10 µM is on record?
Its inhibition at 10 µM is 0.2%.

How did the inhibition at 10 µM turn out when `O=S(=O)(NCCCCc1ccccc1)NS(=O)(=O)NCCCCc1ccccc1` was run?
Its inhibition at 10 µM is 40%.

How did the inhibition at 10 µM turn out when `O=S(=O)(NCCCCc1ccc(Cl)cc1)NS(=O)(=O)NCCCCc1ccc(Cl)cc1` was run?
Its inhibition at 10 µM is 22%.

For `O=S(=O)(NCCCCCc1ccccc1)NS(=O)(=O)NCCCCCc1ccccc1`, which inhibition at 10 µM is on record?
Its inhibition at 10 µM is 8%.

`O=S(=O)(NCCc1ccc(Cl)c(Cl)c1)NS(=O)(=O)NCCc1ccc(Cl)c(Cl)c1` was tested. Which inhibition at 10 µM did it give?
Its inhibition at 10 µM is 43%.

For `O=S(=O)(Nc1ccc(C(F)(F)F)cc1)NS(=O)(=O)Nc1ccc(C(F)(F)F)cc1`, which inhibition at 10 µM is on record?
Its inhibition at 10 µM is 24%.

For `O=S(=O)(NCCCCCCc1ccccc1)NS(=O)(=O)NCCCCCCc1ccccc1`, which inhibition at 10 µM is on record?
Its inhibition at 10 µM is 15%.

`O=S(=O)(NCCc1ccccc1Cl)NS(=O)(=O)NCCc1ccccc1Cl` was tested. Which inhibition at 10 µM did it give?
The inhibition at 10 µM was 8%.

species on record: Cavia porcellus; assay: Percent inhibition of slow reacting substance of anaphylaxis (SRS-A) induced contractions of isolated guinea pig ileum at 50 uM concentration.; format: functional; how it was run: as §1

How did the inhibition at 50 µM turn out when `COc1ccccc1CCNS(=O)(=O)NS(=O)(=O)NCCc1ccccc1OC` was run?
The inhibition at 50 µM was 0.2%.

How did the inhibition at 50 µM turn out when `O=S(=O)(Nc1ccc(Br)cc1)NS(=O)(=O)Nc1ccc(Br)cc1` was run?
Its inhibition at 50 µM is 47%.

For `O=S(=O)(Nc1cccc(Cl)c1)NS(=O)(=O)Nc1cccc(Cl)c1`, which inhibition at 50 µM is on record?
The inhibition at 50 µM was 16%.

With `O=S(=O)(Nc1cccc(F)c1)NS(=O)(=O)Nc1cccc(F)c1` as the compound, how does the inhibition at 50 µM read?
The inhibition at 50 µM was 10%.

With `O=[N+]([O-])c1ccc(CCNS(=O)(=O)NS(=O)(=O)NCCc2ccc([N+](=O)[O-])cc2)cc1` as the compound, how does the inhibition at 50 µM read?
The inhibition at 50 µM was 19%.

With `O=S(=O)(Nc1cccc(C(F)(F)F)c1)NS(=O)(=O)Nc1cccc(C(F)(F)F)c1` as the compound, how does the inhibition at 50 µM read?
Its inhibition at 50 µM is 34%.

Which inhibition at 50 µM does the source give for `O=S(=O)(NCCc1cccc(C(F)(F)F)c1)NS(=O)(=O)NCCc1cccc(C(F)(F)F)c1` here?
Its inhibition at 50 µM is 32%.

Which inhibition at 50 µM does the source give for `O=S(=O)(Nc1ccc(F)cc1)NS(=O)(=O)Nc1ccc(F)cc1` here?
The inhibition at 50 µM was 1%.

Which inhibition at 50 µM does the source give for `O=S(=O)(NCCc1cccc(Cl)c1)NS(=O)(=O)NCCc1cccc(Cl)c1` here?
Its inhibition at 50 µM is 16%.

How did the inhibition at 50 µM turn out when `COc1cccc(CCNS(=O)(=O)NS(=O)(=O)NCCc2cccc(OC)c2)c1` was run?
Its inhibition at 50 µM is 9%.

With `O=S(=O)(NCCc1ccc(Br)cc1)NS(=O)(=O)NCCc1ccc(Br)cc1` as the compound, how does the inhibition at 50 µM read?
Its inhibition at 50 µM is 72%.

For `Cc1cccc(NS(=O)(=O)NS(=O)(=O)Nc2cccc(C)c2)c1`, which inhibition at 50 µM is on record?
The inhibition at 50 µM was 13%.

For `CSc1cccc(NS(=O)(=O)NS(=O)(=O)Nc2cccc(SC)c2)c1`, which inhibition at 50 µM is on record?
The inhibition at 50 µM was 12%.

How did the inhibition at 50 µM turn out when `Cc1ccc(CCNS(=O)(=O)NS(=O)(=O)NCCc2ccc(C)cc2)cc1` was run?
The inhibition at 50 µM was 1%.

With `O=S(=O)(NCCc1ccc(O)cc1)NS(=O)(=O)NCCc1ccc(O)cc1` as the compound, how does the inhibition at 50 µM read?
The inhibition at 50 µM was 7%.

`O=S(=O)(Nc1cccc(Br)c1)NS(=O)(=O)Nc1cccc(Br)c1` was tested. Which inhibition at 50 µM did it give?
The inhibition at 50 µM was 38%.

For `N#Cc1ccc(NS(=O)(=O)NS(=O)(=O)Nc2ccc(C#N)cc2)cc1`, which inhibition at 50 µM is on record?
Its inhibition at 50 µM is -8%.

With `CC(=O)c1ccc(NS(=O)(=O)NS(=O)(=O)Nc2ccc(C(C)=O)cc2)cc1` as the compound, how does the inhibition at 50 µM read?
The inhibition at 50 µM was -11%.

With `O=S(=O)(Nc1ccc(C(F)(F)F)cc1)NS(=O)(=O)Nc1ccc(C(F)(F)F)cc1` as the compound, how does the inhibition at 50 µM read?
Its inhibition at 50 µM is 86%.

How did the inhibition at 50 µM turn out when `COc1ccc(CCNS(=O)(=O)NS(=O)(=O)NCCc2ccc(OC)cc2)cc1` was run?
The inhibition at 50 µM was 18%.

With `O=S(=O)(Nc1ccc(Cl)cc1)NS(=O)(=O)Nc1ccc(Cl)cc1` as the compound, how does the inhibition at 50 µM read?
The inhibition at 50 µM was -2%.

species on record: Cavia porcellus; assay: Percent inhibition of slow reacting substance of anaphylaxis (SRS-A) induced contractions of isolated guinea pig ileum at 20 uM concentration.; format: functional; how it was run: as §1

How did the inhibition at 20 µM turn out when `O=S(=O)(NCCCc1ccccc1)NS(=O)(=O)NCCCc1ccccc1` was run?
Its inhibition at 20 µM is 15%.

Which inhibition at 20 µM does the source give for `O=S(=O)(NCCc1ccccc1)NS(=O)(=O)NCCc1ccccc1` here?
Its inhibition at 20 µM is 7%.

Which inhibition at 20 µM does the source give for `O=S(=O)(Nc1ccccc1)NS(=O)(=O)Nc1ccccc1` here?
Its inhibition at 20 µM is 6%.

`O=S(=O)(NCCc1ccc(Cl)cc1)NS(=O)(=O)NCCc1ccc(Cl)cc1` was tested. Which inhibition at 20 µM did it give?
The inhibition at 20 µM was 62%.

species on record: Cavia porcellus; assay: Percent inhibition of slow reacting substance of anaphylaxis (SRS-A) induced contractions of isolated guinea pig ileum at 5 uM concentration.; format: functional; how it was run: as §1

Which inhibition at 5 µM does the source give for `CCCCc1ccc(NS(=O)(=O)NS(=O)(=O)Nc2ccc(CCCC)cc2)cc1` here?
Its inhibition at 5 µM is 5%.

With `CCOC(=O)c1ccc(NS(=O)(=O)NS(=O)(=O)Nc2ccc(C(=O)OCC)cc2)cc1` as the compound, how does the inhibition at 5 µM read?
Its inhibition at 5 µM is -5%.

Which inhibition at 5 µM does the source give for `O=S(=O)(NCCc1cccc(SC(F)(F)F)c1)NS(=O)(=O)NCCc1cccc(SC(F)(F)F)c1` here?
Its inhibition at 5 µM is -6%.
